Data reported in ChEMBL document CHEMBL1240389, “In vitro and in vivo activities of the novel anticytomegalovirus compound AIC246” (Antimicrob Agents Chemother, 2010).
Active and inactive are the calls of the source. No cut-off for these calls is given here.

How the values were obtained:
Human betaherpesvirus 5 [1] = test: Antiviral activity against human cytomegalovirus AD169 infected in NHDF at 10 times EC50 treated postinfection and measured after 7 days by GFP-based fluorescent reduction assay
Human betaherpesvirus 5 [2] = test: Antiviral activity against human cytomegalovirus AD169 infected in NHDF at 11 uM treated after 57 hrs postinfection measured after 7 days by GFP-based fluorescent reduction assay; format: functional, organism-based
[3] = Selectivity index, ratio of CC50 for human MRC5 cells to EC50 for human cytomegalovirus infected in human MRC5 cells; format: toxicity, cell-based; details: MRC5 cells infected with human cytomegalovirus, read-out: Selectivity Index
Outline: (§1)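 SI = CC₅₀/EC₅₀ in the same fibroblast type. EC₅₀: GFP-expressing HCMV AD169, 3-fold dilutions, 7 days at 37°C, GFP units by CCD camera. CC₅₀ run in parallel: 1.5 × 10⁴ cells/well overnight, 3-fold dilutions from 0.33 mM (DMSO constant 0.66%), 7 days, alamarBlue fluorescence as % of untreated cells; ≥3 runs in duplicate.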

[4] = Cytotoxicity against human HS27 cells infected with human cytomegalovirus after 7 days by alamar blue assay; format: cell-based
Outline: (§2)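 Fibroblasts seeded at 1.5 × 10⁴/well, incubated overnight, then given drug in 3-fold serial dilutions from 0.33 mM (DMSO constant 0.66%). After 7 days, alamarBlue added and fluorescence read; signal as % of untreated cell controls versus log concentration; CC50 from dose-response curves. At least three experiments with duplicates.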

[5] = Cytotoxicity against human MRC5 cells infected with human cytomegalovirus after 7 days by alamar blue assay; format: cell-based
Outline: as §2

[6] = Cytotoxicity against HLF infected with human cytomegalovirus after 7 days by alamar blue assay; details: HLF cells infected with human cytomegalovirus
Outline: as §2

[7] = Cytotoxicity against NHDF infected with human cytomegalovirus after 7 days by alamar blue assay; format: cell-based; details: NHDF cells infected with human cytomegalovirus
Outline: as §2

[8] = Selectivity index, ratio of CC50 for human HS27 cells to EC50 for human cytomegalovirus infected in human HS27 cells; format: toxicity, cell-based; details: HS27 cells infected with human cytomegalovirus, read-out: Selectivity Index
Outline: as §1

[9] = Selectivity index, ratio of CC50 for HEL299 cells to EC50 for human cytomegalovirus infected in HEL299 cells; format: toxicity, cell-based, HEL 299; details: read-out: Selectivity Index
Outline: as §1

[10] = Cytotoxicity against HEL299 cells infected with human cytomegalovirus after 7 days by alamar blue assay; format: cell-based, HEL 299
Outline: as §2

What does the source list for CN(C)c1cccc2c(S(=O)(=O)Nc3ccc(NC(=O)C(C)(C)CO)cc3)cccc12?
Activity (Human betaherpesvirus 5 [1]): Active; Activity (Human betaherpesvirus 5 [2]): inactive

Which selectivity ratio [3] does the source give for Nc1nc(O)c2ncn(COC(CO)CO)c2n1 [GANCICLOVIR] here?
Its selectivity ratio is over 202.

And the CC50 at 168 h [4]?
The CC50 at 168 h was over 333 µM.

And the CC50 at 168 h [5]?
The CC50 at 168 h was over 333 µM.

What about the CC50 at 168 h [6] of the same molecule?
Its CC50 at 168 h is over 333 µM.

And the CC50 at 168 h [7]?
The CC50 at 168 h was over 333 µM.

And the selectivity ratio [8]?
The selectivity ratio was over 1040.

What about the selectivity ratio [9] of the same molecule?
The selectivity ratio was over 139.

And the CC50 at 168 h [10]?
The CC50 at 168 h was over 333 µM.
